Legend:
[1] = target: Angiotensin II receptor (Rattus norvegicus) (UniProt P29089+P25095+P35351); assay: In vivo inhibitory activity against angiotensin II induced pressor response in anesthetized normotensive rats; assay type: functional, organism-based
Method in brief: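 Male Wistar-Imamichi rats (300–400 g) under inactin (100 mg/kg ip), with femoral arterial and venous cannulae. AII 50 ng/kg iv every 10 min until responses were constant. Compound in DMSO was then given iv and AII re-injected 2 min later.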

[2] = target: T1, Type-1 angiotensin II receptor (Bos taurus, UniProt P25104); assay: In vitro for inhibition of [125I]-angiotensin II (0.1 nM) binding to angiotensin II receptor type 1 in membrane fractions of bovine adrenal cortex; assay type: tissue-based
T1 sequence (P25104 whole entry): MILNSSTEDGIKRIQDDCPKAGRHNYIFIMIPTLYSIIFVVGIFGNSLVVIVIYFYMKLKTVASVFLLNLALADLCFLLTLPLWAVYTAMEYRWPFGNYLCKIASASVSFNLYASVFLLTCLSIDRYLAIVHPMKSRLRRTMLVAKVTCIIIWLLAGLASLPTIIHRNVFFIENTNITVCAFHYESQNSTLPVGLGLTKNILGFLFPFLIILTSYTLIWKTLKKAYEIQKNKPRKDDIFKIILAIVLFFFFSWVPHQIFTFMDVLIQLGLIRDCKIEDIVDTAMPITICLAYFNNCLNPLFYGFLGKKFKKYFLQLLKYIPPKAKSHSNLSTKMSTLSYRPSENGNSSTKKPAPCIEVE

Rattus norvegicus [3] = assay: Inhibitory activity against AII-Induced Pressor response at 1 mg/kg at 3 hour; assay type: functional; conditions: Rattus norvegicus, 3 h
Method in brief: (§1)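 Male Wistar-Imamichi rats (300–400 g) cannulated under pentobarbital (50 mg/kg ip), fasted 24 h, tested conscious the next day. AII 50 ng/kg iv was repeated until constant, then compound in 50% aqueous DMF given orally. AII was repeated over 8 h, and mean blood pressure response inhibition (%) was recorded at 1, 3, 6 h. n = 3–5.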

Rattus norvegicus [4] = assay: Inhibitory activity against AII-Induced Pressor response at 1 mg/kg at 1 hr; assay type: functional; method in brief: as §1
Rattus norvegicus [5] = assay: Inhibitory activity against AII-Induced Pressor response at 1 mg/kg at 6 hour; assay type: functional; conditions: Rattus norvegicus, 6 h, dose 1 mg/kg; method in brief: as §1
Rattus norvegicus [6] = assay: Inhibitory activity against AII-Induced Pressor response at 10 mg/Kg at 1 hr; assay type: functional; method in brief: as §1
Rattus norvegicus [7] = assay: Inhibitory activity against AII-Induced Pressor response at 1 mg/Kg at 1 hr; assay type: functional; method in brief: as §1
Rattus norvegicus [8] = assay: Inhibitory activity against AII-Induced Pressor response at 1 mg/Kg at 6 hour; assay type: functional; method in brief: as §1
Rattus norvegicus [9] = assay: Inhibitory activity against AII-Induced Pressor response at 3 mg/Kg at 3 hour; assay type: functional; method in brief: as §1
Rattus norvegicus [10] = assay: Inhibitory activity against AII-Induced Pressor response at 3 mg/Kg at 6 hour; assay type: functional; method in brief: as §1
Rattus norvegicus [11] = assay: Inhibitory activity against AII-Induced Pressor response at 1 mg/Kg at 3 hour; assay type: functional; method in brief: as §1
Rattus norvegicus [12] = assay: Inhibitory activity against AII-Induced Pressor response at 10 mg/Kg at 3 hour; assay type: functional; method in brief: as §1
Rattus norvegicus [13] = assay: Inhibitory activity against AII-Induced Pressor response at 10 mg/Kg at 6 hour; assay type: functional; method in brief: as §1
Rattus norvegicus [14] = assay: Inhibitory activity against AII-Induced Pressor response at 3 mg/Kg at 1 hr; assay type: functional; method in brief: as §1
Rattus norvegicus [15] = assay: Inhibitory activity against AII-Induced Pressor response at 0.3 mg/Kg at 1 hr; assay type: functional; method in brief: as §1
Rattus norvegicus [16] = assay: Inhibitory activity against AII-Induced Pressor response at 0.3 mg/Kg at 6 hour; assay type: functional; method in brief: as §1
Rattus norvegicus [17] = assay: Inhibitory activity against AII-Induced Pressor response at 0.3 mg/Kg at 3 hour; assay type: functional; method in brief: as §1

SMILES	ID50 [1] [mg/kg]	IC50 [2] [nM]	other results
CCCc1nc(C(C)(C)O)c(C(=O)O)n1Cc1ccc(-c2ccccc2C(=O)OCOC(=O)C(C)(C)C)cc1	–	–	inhibition in vivo at 1 mg/kg (Rattus norvegicus [3]): 35%; inhibition in vivo at 1 mg/kg (Rattus norvegicus [4]): 20%; inhibition in vivo at 1 mg/kg (Rattus norvegicus [5]): 40%
CCCCc1nc(Cl)c(CO)n1Cc1ccc(-c2ccccc2-c2nnn[nH]2)cc1 [LOSARTAN]	0.3	–	inhibition in vivo at 10 mg/kg (Rattus norvegicus [6]): 69%; inhibition in vivo at 1 mg/kg (Rattus norvegicus [7]): 12%; inhibition in vivo at 1 mg/kg (Rattus norvegicus [8]): 32%; inhibition in vivo at 3 mg/kg (Rattus norvegicus [9]): 35%; inhibition in vivo at 3 mg/kg (Rattus norvegicus [10]): 65%; inhibition in vivo at 1 mg/kg (Rattus norvegicus [11]): 12%; inhibition in vivo at 10 mg/kg (Rattus norvegicus [12]): 77%; inhibition in vivo at 10 mg/kg (Rattus norvegicus [13]): 85%; inhibition in vivo at 3 mg/kg (Rattus norvegicus [14]): 38%
CCCc1nc(C(C)(C)O)c(C(=O)OCOC(=O)OC(C)C)n1Cc1ccc(-c2ccccc2C(=O)O)cc1	–	–	inhibition in vivo at 1 mg/kg (Rattus norvegicus [3]): 71%; inhibition in vivo at 1 mg/kg (Rattus norvegicus [4]): 71%; inhibition in vivo at 1 mg/kg (Rattus norvegicus [5]): 71%
C=C(C)c1nc(CCC)n(Cc2ccc(-c3ccccc3-c3nnn[nH]3)cc2)c1C(=O)O	–	50	–
CCCc1nc(CO)c(C(=O)O)n1Cc1ccc(-c2ccccc2-c2nnn[nH]2)cc1	–	6.9	–
CCCc1nc(C(C)(C)O)c(C(=O)OCC)n1Cc1ccc(-c2ccccc2-c2nnn[nH]2)cc1	–	200	–
CCCc1nc(C(C)O)c(C(=O)O)n1Cc1ccc(-c2ccccc2-c2nnn[nH]2)cc1 (configuration not stated)	–	4.9	–
CCCc1nc(C(C)(C)O)c(C(=O)OCC)n1Cc1ccc(-c2ccccc2-c2nn[nH]n2)cc1	0.32	–	inhibition in vivo at 1 mg/kg (Rattus norvegicus [7]): 70%; inhibition in vivo at 1 mg/kg (Rattus norvegicus [8]): 76%; inhibition in vivo at 1 mg/kg (Rattus norvegicus [11]): 72%
CCCc1nc(C(C)(C)O)c(C(=O)OCc2oc(=O)oc2C)n1Cc1ccc(-c2ccccc2C(=O)O)cc1	–	–	inhibition in vivo at 1 mg/kg (Rattus norvegicus [3]): 70%; inhibition in vivo at 1 mg/kg (Rattus norvegicus [4]): 72%; inhibition in vivo at 1 mg/kg (Rattus norvegicus [5]): 70%
CCCCc1nc(Cl)c(C(=O)O)n1Cc1ccc(-c2ccccc2-c2nn[nH]n2)cc1 [CARBOXYLIC ACID METABOLITE]	0.1	–	inhibition in vivo at 10 mg/kg (Rattus norvegicus [6]): 89%; inhibition in vivo at 1 mg/kg (Rattus norvegicus [7]): 74%; inhibition in vivo at 1 mg/kg (Rattus norvegicus [8]): 70%; inhibition in vivo at 3 mg/kg (Rattus norvegicus [9]): 81%; inhibition in vivo at 3 mg/kg (Rattus norvegicus [10]): 81%; inhibition in vivo at 1 mg/kg (Rattus norvegicus [11]): 72%; inhibition in vivo at 10 mg/kg (Rattus norvegicus [12]): 93%; inhibition in vivo at 10 mg/kg (Rattus norvegicus [13]): 89%; inhibition in vivo at 3 mg/kg (Rattus norvegicus [14]): 81%
CCCc1nc(C)c(C(=O)O)n1Cc1ccc(-c2ccccc2-c2nn[nH]n2)cc1	0.028	11	–
CCCc1nc(C(C)(C)O)c(C(=O)OC2OC(=O)c3ccccc32)n1Cc1ccc(-c2ccccc2C(=O)O)cc1 (configuration not stated)	–	–	inhibition in vivo at 1 mg/kg (Rattus norvegicus [3]): 77%; inhibition in vivo at 1 mg/kg (Rattus norvegicus [4]): 73%; inhibition in vivo at 1 mg/kg (Rattus norvegicus [5]): 74%
CCCc1nc(C(C)C)c(C(=O)O)n1Cc1ccc(-c2ccccc2-c2nn[nH]n2)cc1	0.014	–	–
CCCc1nc(CC)c(C(=O)O)n1Cc1ccc(-c2ccccc2-c2nn[nH]n2)cc1	0.019	–	–
CCCc1nc(CC)c(C(=O)O)n1Cc1ccc(-c2ccccc2-c2nnn[nH]2)cc1	–	12	–
CCCc1nc(CO)c(C(=O)O)n1Cc1ccc(-c2ccccc2-c2nn[nH]n2)cc1	0.0062	–	inhibition in vivo at 0.3 mg/kg (Rattus norvegicus [15]): 76%; inhibition in vivo at 0.3 mg/kg (Rattus norvegicus [16]): 65%; inhibition in vivo at 0.3 mg/kg (Rattus norvegicus [17]): 75%
C=C(C)c1nc(CCC)n(Cc2ccc(-c3ccccc3-c3nn[nH]n3)cc2)c1C(=O)O	0.012	–	–
CCCc1nc(C(=O)O)cn1Cc1ccc(-c2ccccc2-c2nn[nH]n2)cc1	2.4	–	–
CCCc1ncc(C(=O)O)n1Cc1ccc(-c2ccccc2-c2nn[nH]n2)cc1	0.018	9.1	–
CCCc1nc(C(=O)O)c(CO)n1Cc1ccc(-c2ccccc2-c2nn[nH]n2)cc1	1.7	4600	–
CCCc1nc(C(C)O)c(C(=O)O)n1Cc1ccc(-c2ccccc2-c2nn[nH]n2)cc1 (configuration not stated)	0.0063	–	inhibition in vivo at 0.3 mg/kg (Rattus norvegicus [15]): 80%; inhibition in vivo at 0.3 mg/kg (Rattus norvegicus [16]): 69%; inhibition in vivo at 0.3 mg/kg (Rattus norvegicus [17]): 78%
CCCc1nc(C(C)C)c(C(=O)O)n1Cc1ccc(-c2ccccc2-c2nnn[nH]2)cc1	–	46	–

Now from value to compound, other results behind:

ID50 [1] [mg/kg]	IC50 [2] [nM]	SMILES	other results
0.21	–	CCCCc1nc(Cl)c(C(=O)O)n1Cc1ccc(-c2ccccc2C(=O)O)cc1	–
0.27	100	CCCc1nc(CC)c(C(=O)O)n1Cc1ccc(-c2ccccc2C(=O)O)cc1	–
0.066	30	CCCCc1nc(C(C)(C)O)c(C(=O)O)n1Cc1ccc(-c2ccccc2C(=O)O)cc1	–
0.096	110	CCCc1nc(C)c(C(=O)O)n1Cc1ccc(-c2ccccc2C(=O)O)cc1	–
2.1	–	CCCc1nc(CO)c(CO)n1Cc1ccc(-c2ccccc2C(=O)O)cc1	–
0.11	110	CCCc1nc(C(O)(CC)CC)c(C(=O)O)n1Cc1ccc(-c2ccccc2C(=O)O)cc1	–
2.3	–	CCCCc1nc(Cl)c(CO)n1Cc1ccc(-c2ccccc2C(=O)O)cc1	–
0.37	270	C=C(C)c1nc(CCC)n(Cc2ccc(-c3ccccc3C(=O)O)cc2)c1C(=O)O	–
0.074	51	CCCc1nc(C(C)(O)CC)c(C(=O)O)n1Cc1ccc(-c2ccccc2C(=O)O)cc1 (configuration not stated)	–
0.019	–	CCc1nc(C(C)(C)O)c(C(=O)O)n1Cc1ccc(-c2ccccc2-c2nn[nH]n2)cc1	–
8.8	–	CCCc1nc(C(=O)O)c(CO)n1Cc1ccc(-c2ccccc2C(=O)O)cc1	–
1.2	600	CCCc1nc(C(C)(C)O)c(C(=O)OCC)n1Cc1ccc(-c2ccccc2C(=O)O)cc1	inhibition in vivo at 10 mg/kg (Rattus norvegicus [6]): 40%; inhibition in vivo at 3 mg/kg (Rattus norvegicus [9]): 28%; inhibition in vivo at 3 mg/kg (Rattus norvegicus [10]): 25%; inhibition in vivo at 10 mg/kg (Rattus norvegicus [12]): 70%; inhibition in vivo at 10 mg/kg (Rattus norvegicus [13]): 75%; inhibition in vivo at 3 mg/kg (Rattus norvegicus [14]): 26%
–	9.5	CCCCc1nc(C(C)(C)O)c(C(=O)O)n1Cc1ccc(-c2ccccc2-c2nnn[nH]2)cc1	–
0.031	–	CCCc1nc(C(=O)O)c(C(=O)O)n1Cc1ccc(-c2ccccc2-c2nn[nH]n2)cc1	–
0.056	28	CCCc1nc(C(C)(C)O)c(C(=O)O)n1Cc1ccc(-c2ccccc2C(=O)O)cc1	inhibition in vivo at 10 mg/kg (Rattus norvegicus [6]): 88%; inhibition in vivo at 1 mg/kg (Rattus norvegicus [3]): 42%; inhibition in vivo at 3 mg/kg (Rattus norvegicus [9]): 67%; inhibition in vivo at 3 mg/kg (Rattus norvegicus [10]): 48%; inhibition in vivo at 1 mg/kg (Rattus norvegicus [4]): 50%; inhibition in vivo at 1 mg/kg (Rattus norvegicus [5]): 12%; inhibition in vivo at 10 mg/kg (Rattus norvegicus [12]): 70%; inhibition in vivo at 10 mg/kg (Rattus norvegicus [13]): 56%; inhibition in vivo at 3 mg/kg (Rattus norvegicus [14]): 78%
–	5.3	CCc1nc(C(C)(C)O)c(C(=O)O)n1Cc1ccc(-c2ccccc2-c2nnn[nH]2)cc1	–
1.5	–	CCCc1nc(CO)c(C(=O)OCC)n1Cc1ccc(-c2ccccc2C(=O)O)cc1	–
0.14	–	CCCc1nc(C(C)C)c(C(=O)O)n1Cc1ccc(-c2ccccc2C(=O)O)cc1	–
0.017	–	CCCCc1nc(C(C)(C)O)c(C(=O)O)n1Cc1ccc(-c2ccccc2-c2nn[nH]n2)cc1	–
0.22	60	CCCc1ncc(C(=O)O)n1Cc1ccc(-c2ccccc2C(=O)O)cc1	–
0.069	–	CCCc1nc(CO)c(C(=O)O)n1Cc1ccc(-c2ccccc2C(=O)O)cc1	–
8.2	45000	CCCc1nc(C(=O)O)cn1Cc1ccc(-c2ccccc2C(=O)O)cc1	–
0.67	–	CCCc1nc(C(=O)O)c(C(=O)O)n1Cc1ccc(-c2ccccc2C(=O)O)cc1	–
0.3	37	CCc1nc(C(C)(C)O)c(C(=O)O)n1Cc1ccc(-c2ccccc2C(=O)O)cc1	–
0.062	28	CCCc1nc(C(C)O)c(C(=O)O)n1Cc1ccc(-c2ccccc2C(=O)O)cc1 (configuration not stated)	–
